Paper PMC7228743 (Science Advances, 2020)

Key:
hGLP-1R = hGLP-1R (Homo sapiens, UniProt P43220); test: In vitro GLP-1R activation assay; format: cell-based; conditions: ratio of cAMP EC50 values, 39.79 nM versus […]
Serum stability assay = format: in vitro ADME; conditions: 25% (v/v) pooled human serum, 37°C, 24 hours; RP-HPLC peak area at 215 nm
Outline: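 Peptides dissolved in H2O/MeCN (70:30 v/v), diluted into 25% (v/v) aqueous pooled serum from human male AB plasma, and held at 37°C for 24 hours. Samples were quenched with an equal volume of MeCN on ice for 20 min, then centrifuged at 4°C for 15 min. Supernatant was diluted in H2O (0.1% TFA) to 0.1 mg/ml and run on RP-HPLC. Intact peptide was taken from the elution peak area at 215 nm.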

Sequence of hGLP-1R (P43220 24-463): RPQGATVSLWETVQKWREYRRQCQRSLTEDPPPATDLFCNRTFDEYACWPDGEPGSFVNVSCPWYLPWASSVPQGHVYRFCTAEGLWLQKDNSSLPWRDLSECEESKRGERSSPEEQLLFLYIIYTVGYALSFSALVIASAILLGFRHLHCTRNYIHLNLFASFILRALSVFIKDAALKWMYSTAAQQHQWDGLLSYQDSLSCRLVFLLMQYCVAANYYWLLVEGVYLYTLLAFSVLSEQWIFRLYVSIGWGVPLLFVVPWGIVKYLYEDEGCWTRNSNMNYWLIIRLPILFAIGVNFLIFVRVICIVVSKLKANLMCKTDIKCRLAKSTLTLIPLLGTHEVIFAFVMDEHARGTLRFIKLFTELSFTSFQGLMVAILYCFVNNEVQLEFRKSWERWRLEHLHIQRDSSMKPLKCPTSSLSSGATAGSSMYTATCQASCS

Potency of 3 relative to capped GLP-1 2 (fold lower) (hGLP-1R) | Stability in the presence of serum (in words) (Serum stability assay) | SMILES
~ 10 fold | remarkable stability | CC[C@H](C)[C@@H](CN(CC(=O)N[C@@H](Cc1c[nH]c2ccccc12)CN(CC(=O)N[C@H](CN(CC(=O)NCCN(CC(N)=O)S(=O)(=O)CCN)S(=O)(=O)CCN)C(C)C)S(=O)(=O)CC(C)C)S(C)(=O)=O)NC(=O)CN(C[C@H](CCC(=O)O)NC(=O)CN(C[C@H](C)NC(=O)CN(C[C@H](CCCCN)NC(=O)CN(C[C@H](CCC(=O)O)NC(=O)CN(C[C@H](Cc1ccc(O)cc1)NC(=O)CN(C[C@H](CO)NC(=O)CN(C[C@H](CC(=O)O)NC(=O)CN(C[C@@H](NC(=O)CN(C[C@@H](NC(=O)CN(C[C@H](CCC(=O)O)NC(=O)CN(C[C@H](Cc1ccccc1)NC(C)=O)S(C)(=O)=O)S(C)(=O)=O)[C@@H](C)O)S(=O)(=O)Cc1ccccc1)[C@@H](C)O)S(C)(=O)=O)S(=O)(=O)CC(C)C)S(C)(=O)=O)S(=O)(=O)CC(C)C)S(C)(=O)=O)S(C)(=O)=O)S(=O)(=O)CCN)S(=O)(=O)Cc1ccccc1 [compound 3]
 | remarkable stability | CC[C@H](C)[C@@H](CN(CC(=O)N[C@@H](Cc1c[nH]c2ccccc12)CN(CC(=O)N[C@H](CN(CC(=O)NCCN(CC(N)=O)S(=O)(=O)CCN)S(=O)(=O)CCN)C(C)C)S(=O)(=O)CC(C)C)S(C)(=O)=O)NC(=O)CN(C[C@H](CCC(=O)O)NC(=O)CN(C[C@H](C)NC(=O)CN(C[C@H](CCCCN)NC(=O)CN(C[C@H](CCC(=O)O)NC(=O)CN(C[C@H](Cc1ccc(O)cc1)NC(=O)CN(C[C@H](CO)NC(=O)CN(C[C@H](CC(=O)O)NC(=O)CN(C[C@@H](NC(=O)CN(C[C@@H](NC(=O)CN(C[C@H](CCC(=O)O)NC(=O)CN(C[C@H](Cc1ccccc1)NC(C)=O)S(C)(=O)=O)S(C)(=O)=O)[C@@H](C)O)S(=O)(=O)Cc1ccccc1)[C@@H](C)O)S(C)(=O)=O)S(=O)(=O)CC(C)C)S(=O)(=O)c1ccc(OC)cc1)S(=O)(=O)CC(C)C)S(C)(=O)=O)S(C)(=O)=O)S(=O)(=O)CCN)S(=O)(=O)Cc1ccccc1 [compound 5]
